Experimental data published in ChEMBL document CHEMBL2401705, “Discovery of triazines as potent, selective and orally active PDE4 inhibitors” (Bioorg Med Chem Lett, 2013).
Converted amounts (≈) assume the structure as drawn. Blank lines part the entries; values can stand above or below the compound they belong to.

Key:
Blood = test: Inhibition of TNFalpha production in human whole blood; assay type: functional, tissue-based
[1] = Inhibition of bovine retina PDE6; parameters: species or system Bos taurus
[2] = Inhibition of CYP3A4B (unknown origin); assay type: ADME, Homo sapiens
[3] = target: 3',5'-cyclic-AMP phosphodiesterase 4A (Homo sapiens, UniProt P27815); test: Inhibition of human full length PDE4A4 expressed in baculovirus infected sf21 cells
[4] = Aqueous solubility of the compound at pH 7.4; details: buffer
PBMC = test: Inhibition of TNFalpha production in human PBMC; assay type: functional, cell-based
Mustela putorius furo [5] = test: Inhibition of LPS-induced neutrophilia in ferret COPD model BAL-fluid at 0.01 mg/kg, po; assay type: functional
Procedure, shortened: (§1)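 Ferrets challenged by LPS inhalation, with compound given orally. Read-out is the change in neutrophil count in bronchoalveolar lavage fluid, expressed as percentage inhibition.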

hERG (KCNH2) = hERG (KCNH2) (Homo sapiens, UniProt Q12809); test: Inhibition of human ERG at 10 uM
Procedure, shortened: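 hERG measured in a binding assay, reported as percent inhibition at 10 µM.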

Rattus norvegicus = test: Inhibition of LPS-induced neutrophil accumulation in rat lung at 0.1 mg/kg, po; assay type: functional
[6] = target: Dual specificity calcium/calmodulin-dependent 3',5'-cyclic nucleotide phosphodiesterase 1B (Homo sapiens, UniProt Q01064); test: Inhibition of human recombinant PDE1B
[7] = Clearance in rat at 3 mg/kg, iv; assay type: ADME, organism-based; parameters: dose 3 mg/kg, route intravenous; details: in vivo
[8] = target: 3',5'-cyclic-AMP phosphodiesterase 4B (Homo sapiens, UniProt Q07343); test: Inhibition of full length PDE4B1 (unknown origin)
Cytochrome P450 2D6 = Cytochrome P450 2D6 (Homo sapiens, UniProt P10635); test: Inhibition of CYP2D6 (unknown origin); assay type: ADME
serum albumin = serum albumin (Homo sapiens, UniProt P02768); test: Binding affinity to human serum albumin; assay type: ADME; details: read-out: PB (converted)
[9] = Half life in rat at 3 mg/kg, iv; assay type: ADME, organism-based; parameters: dose 3 mg/kg, route intravenous; details: in vivo
[10] = Intrinsic clearance in dog liver microsomes; assay type: ADME, Canis lupus familiaris, Microsome; details: read-out: CLH
[11] = Cmax in rat at 3 mg/kg, po; assay type: ADME, organism-based; parameters: dose 3 mg/kg, route oral; details: in vivo
[12] = target: High affinity cGMP-specific 3',5'-cyclic phosphodiesterase 9A (Homo sapiens, UniProt O76083); test: Inhibition of human recombinant PDE9A
[13] = target: High affinity cAMP-specific and IBMX-insensitive 3',5'-cyclic phosphodiesterase 8A (Homo sapiens, UniProt O60658); test: Inhibition of human recombinant PDE8A
[14] = Intrinsic clearance in rat liver microsomes; assay type: ADME, Microsome; details: read-out: CLH
[15] = Inhibition of CYP3A4Q (unknown origin); assay type: ADME, Homo sapiens
[16] = target: Dual 3',5'-cyclic-AMP and -GMP phosphodiesterase 11A (Homo sapiens, UniProt Q9HCR9); test: Inhibition of human recombinant PDE11A
[17] = target: cGMP-specific 3',5'-cyclic phosphodiesterase (Homo sapiens, UniProt O76074); test: Inhibition of human recombinant PDE5A
Cytochrome P450 2C19 = Cytochrome P450 2C19 (Homo sapiens, UniProt P33261); test: Inhibition of CYP2C19 (unknown origin); assay type: ADME
[18] = target: cGMP-inhibited 3',5'-cyclic phosphodiesterase 3A (Homo sapiens, UniProt Q14432); test: Inhibition of human recombinant PDE3A
Cytochrome P450 2C9 = Cytochrome P450 2C9 (Homo sapiens, UniProt P11712); test: Inhibition of CYP2C9 (unknown origin); assay type: ADME
Cytochrome P450 1A2 = Cytochrome P450 1A2 (Homo sapiens, UniProt P05177); test: Inhibition of CYP1A2 (unknown origin); assay type: ADME
Cytochrome P450 2A6 = Cytochrome P450 2A6 (Homo sapiens, UniProt P11509); test: Inhibition of CYP2A6 (unknown origin); assay type: ADME
[19] = Inhibition of CYP3A4D (unknown origin); assay type: ADME, Homo sapiens
[20] = Oral bioavailability in rat; assay type: ADME, organism-based; details: in vivo
[21] = Intrinsic clearance in human liver microsomes; assay type: ADME, Microsome; details: read-out: CLH
[22] = target: cAMP and cAMP-inhibited cGMP 3',5'-cyclic phosphodiesterase 10A (Homo sapiens, UniProt Q9Y233); test: Inhibition of human recombinant PDE10A
[23] = target: cGMP-dependent 3',5'-cyclic phosphodiesterase (Homo sapiens, UniProt O00408); test: Inhibition of human recombinant PDE2A
[24] = target: 3',5'-cyclic-AMP phosphodiesterase 4D (Rattus norvegicus, UniProt P14270); test: Inhibition of rat PDE4D3
Cytochrome P450 1A1 = Cytochrome P450 1A1 (Homo sapiens, UniProt P04798); test: Inhibition of CYP1A1 (unknown origin); assay type: ADME
Mustela putorius furo [25] = test: Inhibition of LPS-induced neutrophilia in ferret COPD model BAL-fluid at 0.1 mg/kg, po; assay type: functional; procedure, shortened: as §1
[26] = Volume of distribution in rat at 3 mg/kg; assay type: ADME, organism-based; parameters: dose 3 mg/kg; details: in vivo
Mustela putorius furo [27] = test: Toxicity in po dosed ferret assessed as first emetic dose by measuring occurrence of vomiting episode after 6 hrs; assay type: organism-based; details: in vivo
Procedure, shortened: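 Ferrets were given oral doses and watched for 6 h after administration for a vomiting episode; the first emetic dose was reported in mg/kg.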

Phosphodiesterase 4 = Phosphodiesterase 4 (Homo sapiens, UniProt P27815+Q08499+Q07343+Q08493); test: Inhibition of PDE4 (unknown origin); assay type: protein assay
Mustela putorius furo [28] = test: Toxicity in iv dosed ferret assessed as first emetic dose by measuring occurrence of vomiting episode after 6 hrs; assay type: organism-based; details: in vivo
[29] = target: High affinity 3',5'-cyclic-AMP phosphodiesterase 7A (Homo sapiens, UniProt Q13946); test: Inhibition of human full length PDE7A1 expressed in baculovirus infected sf21 cells
[30] = Inhibition of cytochrome P450 (unknown origin); assay type: ADME; details: human
[31] = target: Voltage-gated inwardly rectifying potassium channel KCNH2 (Homo sapiens, UniProt Q12809); test: Inhibition of human ERG
Procedure, shortened: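 hERG was tested in a binding-format assay as percent inhibition at a single test concentration of 10 µM.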

Chain of 3',5'-cyclic-AMP phosphodiesterase 4A (P27815 whole entry): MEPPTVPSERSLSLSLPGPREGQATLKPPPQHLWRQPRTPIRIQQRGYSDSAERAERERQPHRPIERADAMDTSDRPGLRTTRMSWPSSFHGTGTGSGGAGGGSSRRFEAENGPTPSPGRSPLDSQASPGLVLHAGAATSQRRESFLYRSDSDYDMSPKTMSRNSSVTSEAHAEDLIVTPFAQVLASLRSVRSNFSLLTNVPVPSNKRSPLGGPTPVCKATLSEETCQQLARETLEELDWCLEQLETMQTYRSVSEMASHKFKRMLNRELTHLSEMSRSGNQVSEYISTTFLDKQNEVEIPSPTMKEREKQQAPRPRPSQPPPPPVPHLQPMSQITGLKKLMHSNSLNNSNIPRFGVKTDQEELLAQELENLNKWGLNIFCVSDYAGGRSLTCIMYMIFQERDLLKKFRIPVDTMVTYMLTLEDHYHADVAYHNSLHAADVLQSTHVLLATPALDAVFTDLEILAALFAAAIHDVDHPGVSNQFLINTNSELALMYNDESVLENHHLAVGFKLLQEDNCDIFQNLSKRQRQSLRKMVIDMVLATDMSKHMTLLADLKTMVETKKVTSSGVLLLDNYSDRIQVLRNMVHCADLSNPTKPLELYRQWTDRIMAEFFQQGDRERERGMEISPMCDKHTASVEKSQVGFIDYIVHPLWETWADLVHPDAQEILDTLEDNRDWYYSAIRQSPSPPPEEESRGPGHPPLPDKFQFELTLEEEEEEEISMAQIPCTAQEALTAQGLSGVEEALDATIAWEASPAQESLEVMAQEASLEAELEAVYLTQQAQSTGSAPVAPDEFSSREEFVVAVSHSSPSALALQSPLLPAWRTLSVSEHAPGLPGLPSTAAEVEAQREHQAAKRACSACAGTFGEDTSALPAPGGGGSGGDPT
Chain of High affinity 3',5'-cyclic-AMP phosphodiesterase 7A (Q13946 whole entry): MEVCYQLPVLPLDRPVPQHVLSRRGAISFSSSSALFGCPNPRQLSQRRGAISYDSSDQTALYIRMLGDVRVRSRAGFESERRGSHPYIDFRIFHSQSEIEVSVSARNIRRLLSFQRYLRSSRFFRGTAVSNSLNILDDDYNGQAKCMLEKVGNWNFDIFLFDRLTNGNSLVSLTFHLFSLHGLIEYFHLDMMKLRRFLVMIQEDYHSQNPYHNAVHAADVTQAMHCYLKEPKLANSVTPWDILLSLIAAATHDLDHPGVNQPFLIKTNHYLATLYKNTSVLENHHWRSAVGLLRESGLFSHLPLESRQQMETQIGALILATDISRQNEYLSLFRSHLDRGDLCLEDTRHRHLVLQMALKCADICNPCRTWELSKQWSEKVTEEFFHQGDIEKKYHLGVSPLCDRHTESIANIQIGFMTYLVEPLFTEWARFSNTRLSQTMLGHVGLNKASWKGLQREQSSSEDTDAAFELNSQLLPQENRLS
Chain of serum albumin (P02768 whole entry): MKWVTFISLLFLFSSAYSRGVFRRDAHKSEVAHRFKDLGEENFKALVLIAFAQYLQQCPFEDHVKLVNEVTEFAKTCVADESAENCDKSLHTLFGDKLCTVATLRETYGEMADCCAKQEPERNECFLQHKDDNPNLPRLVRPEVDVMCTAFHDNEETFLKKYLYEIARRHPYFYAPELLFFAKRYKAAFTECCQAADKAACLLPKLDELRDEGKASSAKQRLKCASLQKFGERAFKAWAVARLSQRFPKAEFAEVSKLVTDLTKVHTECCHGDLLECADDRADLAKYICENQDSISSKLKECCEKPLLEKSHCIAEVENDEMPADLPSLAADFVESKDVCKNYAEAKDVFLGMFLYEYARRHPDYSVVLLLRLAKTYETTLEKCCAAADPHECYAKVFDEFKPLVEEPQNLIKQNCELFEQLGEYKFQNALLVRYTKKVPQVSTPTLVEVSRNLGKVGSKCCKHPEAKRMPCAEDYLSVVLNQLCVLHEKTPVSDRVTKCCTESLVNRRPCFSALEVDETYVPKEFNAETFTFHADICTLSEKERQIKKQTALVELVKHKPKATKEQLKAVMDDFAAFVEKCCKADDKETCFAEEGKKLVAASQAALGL
Chain of Cytochrome P450 1A2 (P05177 whole entry): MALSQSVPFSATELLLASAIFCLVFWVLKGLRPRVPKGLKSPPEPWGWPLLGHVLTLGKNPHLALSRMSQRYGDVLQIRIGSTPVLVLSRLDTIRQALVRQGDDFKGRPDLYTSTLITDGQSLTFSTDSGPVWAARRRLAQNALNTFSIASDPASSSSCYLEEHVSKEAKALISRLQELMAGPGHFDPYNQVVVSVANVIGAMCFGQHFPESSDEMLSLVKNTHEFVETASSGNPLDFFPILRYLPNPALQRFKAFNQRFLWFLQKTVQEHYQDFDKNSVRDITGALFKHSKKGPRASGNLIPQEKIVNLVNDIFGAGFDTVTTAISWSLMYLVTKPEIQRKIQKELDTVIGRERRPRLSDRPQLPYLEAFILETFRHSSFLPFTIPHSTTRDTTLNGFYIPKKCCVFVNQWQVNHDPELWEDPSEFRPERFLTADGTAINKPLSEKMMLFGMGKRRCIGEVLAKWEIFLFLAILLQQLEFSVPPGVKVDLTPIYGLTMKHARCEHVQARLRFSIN
Chain of Cytochrome P450 2C19 (P33261 whole entry): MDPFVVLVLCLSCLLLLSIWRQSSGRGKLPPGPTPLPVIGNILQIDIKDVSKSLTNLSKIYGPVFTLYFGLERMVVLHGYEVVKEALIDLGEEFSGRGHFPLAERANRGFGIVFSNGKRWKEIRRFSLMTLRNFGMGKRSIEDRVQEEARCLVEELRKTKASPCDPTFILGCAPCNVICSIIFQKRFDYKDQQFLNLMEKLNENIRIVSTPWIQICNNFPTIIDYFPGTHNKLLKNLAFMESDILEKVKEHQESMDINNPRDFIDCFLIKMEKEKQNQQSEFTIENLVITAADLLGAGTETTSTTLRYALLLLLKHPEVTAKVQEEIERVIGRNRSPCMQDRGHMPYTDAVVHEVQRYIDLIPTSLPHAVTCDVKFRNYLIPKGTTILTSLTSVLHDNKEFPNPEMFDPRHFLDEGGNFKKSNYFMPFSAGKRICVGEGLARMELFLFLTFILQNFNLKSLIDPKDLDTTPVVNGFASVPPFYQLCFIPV
Chain of Cytochrome P450 2D6 (P10635 whole entry): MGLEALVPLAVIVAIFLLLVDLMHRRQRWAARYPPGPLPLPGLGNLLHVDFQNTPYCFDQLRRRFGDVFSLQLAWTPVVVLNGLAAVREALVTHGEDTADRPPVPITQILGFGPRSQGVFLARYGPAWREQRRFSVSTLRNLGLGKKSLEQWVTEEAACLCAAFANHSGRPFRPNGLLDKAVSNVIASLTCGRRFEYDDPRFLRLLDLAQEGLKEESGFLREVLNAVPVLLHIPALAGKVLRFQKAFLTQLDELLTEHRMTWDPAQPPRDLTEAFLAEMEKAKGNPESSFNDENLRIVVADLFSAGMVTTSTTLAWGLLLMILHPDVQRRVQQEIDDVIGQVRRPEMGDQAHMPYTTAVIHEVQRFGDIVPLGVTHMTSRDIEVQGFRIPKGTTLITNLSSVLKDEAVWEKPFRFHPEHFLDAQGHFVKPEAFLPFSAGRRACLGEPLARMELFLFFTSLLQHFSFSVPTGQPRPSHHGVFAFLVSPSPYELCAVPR
Chain of High affinity cGMP-specific 3',5'-cyclic phosphodiesterase 9A (O76083 whole entry): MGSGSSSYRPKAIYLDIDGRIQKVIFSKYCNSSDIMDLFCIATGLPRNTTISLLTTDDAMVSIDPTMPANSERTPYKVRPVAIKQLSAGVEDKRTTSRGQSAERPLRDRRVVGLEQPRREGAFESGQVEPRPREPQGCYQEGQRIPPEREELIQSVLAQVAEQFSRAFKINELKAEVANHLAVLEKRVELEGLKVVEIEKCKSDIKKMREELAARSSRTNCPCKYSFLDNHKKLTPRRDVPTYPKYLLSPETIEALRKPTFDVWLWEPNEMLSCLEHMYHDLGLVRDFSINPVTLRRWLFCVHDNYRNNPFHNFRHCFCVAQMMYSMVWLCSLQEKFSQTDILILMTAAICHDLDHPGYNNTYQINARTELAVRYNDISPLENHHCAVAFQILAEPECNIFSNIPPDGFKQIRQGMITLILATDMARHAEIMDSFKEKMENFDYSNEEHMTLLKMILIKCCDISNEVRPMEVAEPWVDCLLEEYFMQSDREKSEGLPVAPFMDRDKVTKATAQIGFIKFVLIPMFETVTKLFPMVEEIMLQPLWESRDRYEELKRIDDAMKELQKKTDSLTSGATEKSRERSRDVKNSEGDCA
Chain of Dual specificity calcium/calmodulin-dependent 3',5'-cyclic nucleotide phosphodiesterase 1B (Q01064 whole entry): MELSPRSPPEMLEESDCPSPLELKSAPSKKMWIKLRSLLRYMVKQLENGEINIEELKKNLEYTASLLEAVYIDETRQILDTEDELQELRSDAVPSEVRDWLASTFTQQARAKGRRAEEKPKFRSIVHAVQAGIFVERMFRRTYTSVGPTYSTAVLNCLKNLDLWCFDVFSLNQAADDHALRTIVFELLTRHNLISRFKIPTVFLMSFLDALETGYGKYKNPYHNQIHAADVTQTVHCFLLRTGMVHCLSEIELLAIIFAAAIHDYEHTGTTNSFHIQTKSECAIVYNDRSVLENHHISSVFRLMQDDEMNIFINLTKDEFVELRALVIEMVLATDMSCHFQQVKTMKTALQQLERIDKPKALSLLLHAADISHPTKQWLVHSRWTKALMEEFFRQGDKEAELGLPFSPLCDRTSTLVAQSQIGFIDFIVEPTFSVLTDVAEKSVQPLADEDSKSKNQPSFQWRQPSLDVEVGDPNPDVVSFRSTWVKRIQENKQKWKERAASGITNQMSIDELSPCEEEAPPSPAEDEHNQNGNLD

SMILES: CCC(C#N)(CC)Nc1nc(NC)nc(-n2cncn2)n1
- IC50 (Blood): 55 nM
- IC50 [1]: > 1000 nM
- IC50 [2]: > 10000 nM
- IC50 [3]: 0.81 nM
- solubility [4]: 165 µg/mL (≈ 574 µM)
- IC50 (PBMC): 22 nM
- inhibition in vivo at 0.01 mg/kg (Mustela putorius furo [5]): 33%
- inhibition at 10 µM (hERG (KCNH2)): 6%
- inhibition in vivo at 0.1 mg/kg (Rattus norvegicus): 41%
- IC50 [6]: > 1000 nM
- clearance [7]: 3.3 mL/min/kg
- IC50 [8]: 0.87 nM
- IC50 (Cytochrome P450 2D6): > 10000 nM
- fraction unbound (serum albumin): 0.49
- half-life [9]: 1.7 h
- CLint scaled [10]: < 1 mL/min/kg
- Cmax [11]: 669 ng/mL
- IC50 [12]: > 1000 nM
- IC50 [13]: > 1000 nM
- CLint scaled [14]: 26 mL/min/kg
- IC50 [15]: > 10000 nM
- IC50 [16]: > 1000 nM
- IC50 [17]: > 1000 nM
- IC50 (Cytochrome P450 2C19): > 10000 nM
- IC50 [18]: > 1000 nM
- IC50 (Cytochrome P450 2C9): > 10000 nM
- IC50 (Cytochrome P450 1A2): > 10000 nM
- IC50 (Cytochrome P450 2A6): > 10000 nM
- IC50 [19]: > 10000 nM
- bioavailability [20]: 41%
- CLint scaled [21]: < 1 mL/min/kg
- IC50 [22]: > 1000 nM
- IC50 [23]: > 1000 nM
- IC50 [24]: 1.18 nM
- IC50 (Cytochrome P450 1A1): > 10000 nM
- inhibition in vivo at 0.1 mg/kg (Mustela putorius furo [25]): 66%
- Vd [26]: 0.5 L/kg
- Activity (Mustela putorius furo [27]): 3 mg/kg

- IC50 [3]: 6.5 nM
- CLint scaled [14]: 32 mL/min/kg
SMILES: CCCC(C#N)(CCC)Nc1nc(NC)nc(-n2cncn2)n1

- IC50 (Phosphodiesterase 4): 140 nM
SMILES: O=S1(=O)CCN(c2nc(NC3CC3)nc(C3CC3)n2)C1

- IC50 [3]: 104 nM
SMILES: CNc1nc(Cl)nc(NC2CCCCC2)n1

- IC50 [3]: 2.4 nM
- solubility [4]: 50 µg/mL (≈ 183 µM)
- CLint scaled [14]: 32 mL/min/kg
SMILES: CCC(C)(C#N)Nc1nc(NC)nc(-n2cncn2)n1 (racemic)

- solubility [4]: 1.3 µg/mL (≈ 3.22 µM)
- fraction unbound (serum albumin): 0.03
SMILES: O=C(Nc1c(Cl)cncc1Cl)c1ccc(OC(F)F)c(OCC2CC2)c1 [ROFLUMILAST]
- inhibition in vivo at 0.01 mg/kg (Mustela putorius furo [5]): 65%
- Activity (Mustela putorius furo [27]): 1 mg/kg

- IC50 [3]: 149 nM
SMILES: C#CC1(Nc2nc(Cl)nc(NC)n2)CCCCC1

- IC50 [3]: 2.7 nM
- CLint scaled [14]: 22 mL/min/kg
SMILES: C#CC(CC)(CC)Nc1nc(NC)nc(-n2cncn2)n1

- IC50 [3]: 668 nM
SMILES: CN(C)c1nc(Cl)nc(NC2(C#N)CCCCC2)n1

- IC50 [3]: 44 nM
SMILES: CNc1nc(Cl)nc(NC2(C#N)CCCCCC2)n1

- IC50 [3]: 54 nM
SMILES: CNc1nc(Cl)nc(NC2(C#N)CCCC2)n1

- solubility [4]: 171 µg/mL (≈ 621 µM)
- fraction unbound (serum albumin): 0.42
SMILES: COc1ccc(C2CNC(=O)C2)cc1OC1CCCC1 (racemic) [ROLIPRAM]
- Activity (Mustela putorius furo [28]): 0.3 mg/kg

SMILES: CNc1nc(NC2(C#N)CCCCC2)nc(SC)n1
- IC50 [29]: 46 nM
- IC50 [3]: 4.4 nM
- CLint scaled [14]: 579 mL/min/kg

- IC50 [3]: 0.2 nM
- CLint scaled [14]: 96 mL/min/kg
SMILES: CNc1nc(NC2(C#N)CCCC(C)C2)nc(-n2cncn2)n1 (mixture of isomers)

SMILES: CNc1nc(NC2CCCC2)nc(NC2(C#N)CCCCC2)n1
- IC50 [29]: > 5000 nM
- IC50 [3]: 59 nM

- IC50 [3]: 1.6 nM
- CLint scaled [14]: 37 mL/min/kg
SMILES: CNc1nc(NC2(C#N)CCC(C)CC2)nc(-n2cncn2)n1 (mixture of isomers)

SMILES: CNc1nc(NC2(C#N)CCCCC2)nc(-n2cccn2)n1
- IC50 [29]: > 5000 nM
- IC50 [3]: 3.6 nM
- CLint scaled [14]: 103 mL/min/kg

SMILES: CNc1nc(NC2(C#N)CCCCC2)nc(-n2cnc3ccccc32)n1
- IC50 [29]: > 1000 nM
- IC50 [3]: 12 nM

SMILES: CNc1nc(Nc2ccccc2)nc(NC2(C#N)CCCCC2)n1
- IC50 [29]: > 5000 nM
- IC50 [3]: 56 nM

SMILES: CNc1nc(NC)nc(NC2(C#N)CCCCC2)n1
- IC50 [29]: > 1000 nM
- IC50 [3]: 153 nM
- CLint scaled [14]: 210 mL/min/kg

SMILES: CNc1nc(C#N)nc(NC2(C#N)CCCCC2)n1
- IC50 [29]: > 1000 nM
- IC50 [3]: 38 nM
- CLint scaled [14]: 122 mL/min/kg

SMILES: CNc1nc(NC2(C#N)CCCCC2)nc(-n2ccnc2)n1
- IC50 [29]: 1050 nM
- IC50 [3]: 6.6 nM
- CLint scaled [14]: 52 mL/min/kg
- inhibition (INH) [30]: Not Active
- inhibition (INH) [31]: Not Active

- IC50 [3]: 232 nM
SMILES: CCNc1nc(Cl)nc(NC2(C#N)CCCCC2)n1
